Where “and” joins values, the source holds several entries; their conditions need not be identical. Identical values can stand only once.
Tested on: HEK-293T
Test: Multiplex assay against HEK293T
Assay type: toxicity, cell-based
Conditions: human, number of replicates 2
Method in brief: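 Compound was added to live cells that had been stained at seeding with Hoechst33342, BioTracker Green Microtubule Cytoskeleton Dye, MitoTracker Red and Annexin V Alexa Fluor 680, and imaging followed on a CQ1 microscope at 37°C and 5% CO2. CellPathfinder machine-learning gating divided cells into Hoechst high-intensity objects or normal cells, normal cells into healthy, pyknosed or fragmented nuclei, and pyknosed cells into mitotic or apoptotic. Tubulin, mitochondrial-mass and membrane-permeability phenotypes are per cents of healthy-nucleus cells.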

[1] = 12 h, 1 µM, compound concentration 1 uM
[2] = 12 h, 10 µM, compound concentration 10 uM
[3] = 24 h, 1 µM, compound concentration 1 uM
[4] = 24 h, 10 µM, compound concentration 10 uM
[5] = 48 h, 1 µM, compound concentration 1 uM
[6] = 48 h, 10 µM, compound concentration 10 uM

What does the source list for `Cc1cc(NC(=O)c2cccc(NC(=O)/C=C/CN(C)C)c2)ccc1Nc1nccc(-c2cccnc2)n1`?
Population Apoptotic (%) [1]: 41% and 60%; Population Fragmented Nuclei (%) [1]: 3%; Population Healthy Nuclei (%) [1]: 87%; Population Hoechst High Intensity Objects (%) [1]: 11% and 10%; Population Membrane Permeable-Phenotype (%) [1]: 4% and 2%; Population Mitochondria Different-Phenotype (%) [1]: 40% and 30%; Population Mitotic Cells (%) [1]: 58% and 40%; Population Normal (%) [1]: 88% and 89%; Population Pyknosed Nuclei (%) [1]: 9%; Population Tubulin-Different-Phenotype (%) [1]: 93% and 92%; Total Cell Count [1]: 450 and 477; Population Apoptotic (%) [2]: 63% and 71%; Population Fragmented Nuclei (%) [2]: 1% and 3%; Population Healthy Nuclei (%) [2]: 85% and 87%; Population Hoechst High Intensity Objects (%) [2]: 8% and 11%; Population Membrane Permeable-Phenotype (%) [2]: 2% and 1%; Population Mitochondria Different-Phenotype (%) [2]: 35% and 50%; Population Mitotic Cells (%) [2]: 36% and 28%; Population Normal (%) [2]: 91% and 88%; Population Pyknosed Nuclei (%) [2]: 12% and 9%; Population Tubulin-Different-Phenotype (%) [2]: 95% and 97%; Total Cell Count [2]: 393 and 436; Population Apoptotic (%) [3]: 62% and 53%; Population Fragmented Nuclei (%) [3]: 5%; Population Healthy Nuclei (%) [3]: 82% and 81%; Population Hoechst High Intensity Objects (%) [3]: 11% and 10%; Population Membrane Permeable-Phenotype (%) [3]: 2%; Population Mitochondria Different-Phenotype (%) [3]: 36% and 28%; Population Mitotic Cells (%) [3]: 37% and 46%; Population Normal (%) [3]: 88% and 89%; Population Pyknosed Nuclei (%) [3]: 12%; Population Tubulin-Different-Phenotype (%) [3]: 92% and 90%; Total Cell Count [3]: 510 and 551; Population Apoptotic (%) [4]: 76% and 74%; Population Fragmented Nuclei (%) [4]: 2% and 5%; Population Healthy Nuclei (%) [4]: 87% and 77%; Population Hoechst High Intensity Objects (%) [4]: 19% and 14%; Population Membrane Permeable-Phenotype (%) [4]: 0% and 1%; Population Mitochondria Different-Phenotype (%) [4]: 79% and 60%; Population Mitotic Cells (%) [4]: 23% and 25%; Population Normal (%) [4]: 80% and 85%; Population Pyknosed Nuclei (%) [4]: 10% and 17%; Population Tubulin-Different-Phenotype (%) [4]: 99% and 96%; Total Cell Count [4]: 367 and 377; Population Apoptotic (%) [5]: 66% and 70%; Population Fragmented Nuclei (%) [5]: 10% and 12%; Population Healthy Nuclei (%) [5]: 77% and 76%; Population Hoechst High Intensity Objects (%) [5]: 11% and 12%; Population Membrane Permeable-Phenotype (%) [5]: 5% and 7%; Population Mitochondria Different-Phenotype (%) [5]: 10% and 11%; Population Mitotic Cells (%) [5]: 33% and 29%; Population Normal (%) [5]: 88% and 87%; Population Pyknosed Nuclei (%) [5]: 11%; Population Tubulin-Different-Phenotype (%) [5]: 83% and 80%; Total Cell Count [5]: 671 and 800; Population Apoptotic (%) [6]: 74% and 73%; Population Fragmented Nuclei (%) [6]: 6%; Population Healthy Nuclei (%) [6]: 43% and 40%; Population Hoechst High Intensity Objects (%) [6]: 27% and 19%; Population Membrane Permeable-Phenotype (%) [6]: 12% and 9%; Population Mitochondria Different-Phenotype (%) [6]: 61%; Population Mitotic Cells (%) [6]: 25% and 26%; Population Normal (%) [6]: 72% and 80%; Population Pyknosed Nuclei (%) [6]: 50% and 52%; Population Tubulin-Different-Phenotype (%) [6]: 74% and 70%; Total Cell Count [6]: 368 and 375

What does the source list for `CC1(C)C(=O)N([C@H]2CCc3c(O)cccc32)c2nc(Nc3cccc(CN4CCCC4)c3)ncc21`?
Population Apoptotic (%) [1]: 51% and 69%; Population Fragmented Nuclei (%) [1]: 1% and 2%; Population Healthy Nuclei (%) [1]: 83% and 87%; Population Hoechst High Intensity Objects (%) [1]: 19% and 21%; Population Membrane Permeable-Phenotype (%) [1]: 1%; Population Mitochondria Different-Phenotype (%) [1]: 70% and 76%; Population Mitotic Cells (%) [1]: 48% and 30%; Population Normal (%) [1]: 80% and 78%; Population Pyknosed Nuclei (%) [1]: 14% and 10%; Population Tubulin-Different-Phenotype (%) [1]: 89% and 94%; Total Cell Count [1]: 252 and 277; Population Apoptotic (%) [2]: 80% and 74%; Population Fragmented Nuclei (%) [2]: 1% and 2%; Population Healthy Nuclei (%) [2]: 80% and 77%; Population Hoechst High Intensity Objects (%) [2]: 18% and 19%; Population Membrane Permeable-Phenotype (%) [2]: 2% and 0%; Population Mitochondria Different-Phenotype (%) [2]: 93% and 97%; Population Mitotic Cells (%) [2]: 19% and 25%; Population Normal (%) [2]: 81% and 80%; Population Pyknosed Nuclei (%) [2]: 17% and 20%; Population Tubulin-Different-Phenotype (%) [2]: 96% and 97%; Total Cell Count [2]: 216 and 218; Population Apoptotic (%) [3]: 88% and 33%; Population Fragmented Nuclei (%) [3]: 4% and 3%; Population Healthy Nuclei (%) [3]: 88% and 86%; Population Hoechst High Intensity Objects (%) [3]: 17% and 25%; Population Membrane Permeable-Phenotype (%) [3]: 2% and 3%; Population Mitochondria Different-Phenotype (%) [3]: 60% and 63%; Population Normal (%) [3]: 82% and 74%; Population Pyknosed Nuclei (%) [3]: 7% and 9%; Population Tubulin-Different-Phenotype (%) [3]: 92% and 89%; Total Cell Count [3]: 296 and 243; Population Apoptotic (%) [4]: 90% and 88%; Population Fragmented Nuclei (%) [4]: 4% and 3%; Population Healthy Nuclei (%) [4]: 77% and 75%; Population Hoechst High Intensity Objects (%) [4]: 21%; Population Membrane Permeable-Phenotype (%) [4]: 3% and 1%; Population Mitochondria Different-Phenotype (%) [4]: 94% and 96%; Population Mitotic Cells (%) [4]: 9% and 11%; Population Normal (%) [4]: 78%; Population Pyknosed Nuclei (%) [4]: 18% and 21%; Population Tubulin-Different-Phenotype (%) [4]: 96% and 94%; Total Cell Count [4]: 220 and 205; Population Apoptotic (%) [5]: 61% and 45%; Population Fragmented Nuclei (%) [5]: 7% and 6%; Population Healthy Nuclei (%) [5]: 87% and 89%; Population Hoechst High Intensity Objects (%) [5]: 20% and 17%; Population Membrane Permeable-Phenotype (%) [5]: 2% and 0%; Population Mitochondria Different-Phenotype (%) [5]: 26% and 29%; Population Mitotic Cells (%) [5]: 38% and 54%; Population Normal (%) [5]: 79% and 82%; Population Pyknosed Nuclei (%) [5]: 4%; Population Tubulin-Different-Phenotype (%) [5]: 84% and 87%; Total Cell Count [5]: 362 and 302; Population Apoptotic (%) [6]: 88% and 89%; Population Fragmented Nuclei (%) [6]: 3% and 1%; Population Healthy Nuclei (%) [6]: 71% and 74%; Population Hoechst High Intensity Objects (%) [6]: 22% and 24%; Population Membrane Permeable-Phenotype (%) [6]: 0%; Population Mitochondria Different-Phenotype (%) [6]: 94%; Population Mitotic Cells (%) [6]: 11% and 10%; Population Normal (%) [6]: 77% and 75%; Population Pyknosed Nuclei (%) [6]: 24%; Population Tubulin-Different-Phenotype (%) [6]: 98% and 97%; Total Cell Count [6]: 227 and 202

Which results are given for `COCCNC1CCC(Nc2cc(-c3csc(NCC4(C#N)CCOCC4)n3)c(Cl)cn2)CC1` (stereo unspecified)?
Population Apoptotic (%) [1]: 38% and 65%; Population Fragmented Nuclei (%) [1]: 4% and 2%; Population Healthy Nuclei (%) [1]: 81% and 83%; Population Hoechst High Intensity Objects (%) [1]: 7% and 9%; Population Membrane Permeable-Phenotype (%) [1]: 3% and 2%; Population Mitochondria Different-Phenotype (%) [1]: 50% and 51%; Population Mitotic Cells (%) [1]: 61% and 34%; Population Normal (%) [1]: 92% and 90%; Population Pyknosed Nuclei (%) [1]: 13% and 14%; Population Tubulin-Different-Phenotype (%) [1]: 76% and 80%; Total Cell Count [1]: 472 and 403; Population Apoptotic (%) [2]: 74% and 66%; Population Fragmented Nuclei (%) [2]: 1% and 2%; Population Healthy Nuclei (%) [2]: 77% and 83%; Population Hoechst High Intensity Objects (%) [2]: 10% and 12%; Population Membrane Permeable-Phenotype (%) [2]: 2% and 3%; Population Mitochondria Different-Phenotype (%) [2]: 69% and 65%; Population Mitotic Cells (%) [2]: 25% and 33%; Population Normal (%) [2]: 89% and 87%; Population Pyknosed Nuclei (%) [2]: 20% and 14%; Population Tubulin-Different-Phenotype (%) [2]: 96% and 94%; Total Cell Count [2]: 313 and 412; Population Apoptotic (%) [3]: 48% and 66%; Population Fragmented Nuclei (%) [3]: 2% and 4%; Population Healthy Nuclei (%) [3]: 88% and 83%; Population Hoechst High Intensity Objects (%) [3]: 13% and 16%; Population Membrane Permeable-Phenotype (%) [3]: 1% and 2%; Population Mitochondria Different-Phenotype (%) [3]: 62% and 58%; Population Mitotic Cells (%) [3]: 51% and 33%; Population Normal (%) [3]: 86% and 83%; Population Pyknosed Nuclei (%) [3]: 8% and 12%; Population Tubulin-Different-Phenotype (%) [3]: 72% and 74%; Total Cell Count [3]: 431 and 359; Population Apoptotic (%) [4]: 91% and 67%; Population Fragmented Nuclei (%) [4]: 3%; Population Healthy Nuclei (%) [4]: 82% and 87%; Population Hoechst High Intensity Objects (%) [4]: 15% and 21%; Population Membrane Permeable-Phenotype (%) [4]: 2%; Population Mitochondria Different-Phenotype (%) [4]: 81% and 75%; Population Normal (%) [4]: 84% and 78%; Population Pyknosed Nuclei (%) [4]: 14% and 8%; Population Tubulin-Different-Phenotype (%) [4]: 93% and 92%; Total Cell Count [4]: 294 and 402; Population Apoptotic (%) [5]: 55% and 65%; Population Fragmented Nuclei (%) [5]: 1% and 5%; Population Healthy Nuclei (%) [5]: 91% and 84%; Population Hoechst High Intensity Objects (%) [5]: 14% and 17%; Population Membrane Permeable-Phenotype (%) [5]: 1% and 2%; Population Mitochondria Different-Phenotype (%) [5]: 71% and 68%; Population Mitotic Cells (%) [5]: 45% and 34%; Population Normal (%) [5]: 85% and 82%; Population Pyknosed Nuclei (%) [5]: 7% and 9%; Population Tubulin-Different-Phenotype (%) [5]: 75%; Total Cell Count [5]: 317 and 304; Population Apoptotic (%) [6]: 92% and 82%; Population Fragmented Nuclei (%) [6]: 1% and 4%; Population Healthy Nuclei (%) [6]: 78% and 85%; Population Hoechst High Intensity Objects (%) [6]: 13% and 22%; Population Membrane Permeable-Phenotype (%) [6]: 3% and 1%; Population Mitochondria Different-Phenotype (%) [6]: 85% and 82%; Population Mitotic Cells (%) [6]: 7% and 17%; Population Normal (%) [6]: 86% and 77%; Population Pyknosed Nuclei (%) [6]: 19% and 9%; Population Tubulin-Different-Phenotype (%) [6]: 95% and 90%; Total Cell Count [6]: 237 and 368

Source: ChEMBL document CHEMBL5303300, “EUbOPEN Chemogenomics Library - Multiplex” (2023)
